Screening data: PubChem BioAssay, SRMLSC
Only a selection was taken, and hits are over-represented in it overall.
Lung fibro prol = blocks proliferation of human lung fibroblasts; AID 719; viability, % at 10 µM; hit rate 1.1% among 85,000; LL 47 human lung fibroblast viability, ATP luminescence; hits give low values;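 active means viability at or below 50% in the single dose screen; inactive means viability above 50%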;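 further: compound exposure lasted 72 h before the ATP readout; 100% = median luminescence of untreated cell-only wells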
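Material: human lung fibroblast line LL 47, low passage; Evaluation: viability percentage against median untreated-cell control; Buffer or medium: 15% FBS in IMEM; Incubation: 72 h compound exposure at 37 °C after overnight plating; Dosing: 0.1% DMSO in all compound wells; Measured by: CellTiter-Glo luminescence.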
HUVEC inhibit = blocks proliferation of human endothelial cells | AID 648 | viability, % at 10 µM (by protocol) | HUVEC proliferation, CellTiter-Glo luminescence, 72 h; hits give low values | hit rate 1.1% among 86,000;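 active means viability at or below 30%; inactive means viability above 30%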;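 further: 100% = median luminescence of DMSO-only cell control wells on each plate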
H69AR inhibit = blocks growth of human H69AR lung tumor cells. H69AR lung tumor viability, ATP luminescence, 72 h; hits give low values. hit rate 6% among 85,000. viability, % at 10 µM;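 active means viability at or below 40%; inactive means viability above 40%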;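 further: multidrug resistant small cell line overexpressing MRP-1 efflux transporter; 100% = mean luminescence of untreated control wells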
bCat KO growth = beta-catenin-lacking colon tumor cell growth suppression; HCT116 beta-catenin knockout viability, CellTiter-Glo, 60 h; hits give low values; viability, % at 10 µM; hit rate 1.5% among 140,000; AID 818;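 active means viability at or under a set limit, the compound median less 4 SD, cut at about 6% in these data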;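 further: 0% = Hyamine 1622 control at 20 µM and 100% = untreated cell control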
HCT116 PTEN-null = growth suppressors of cells with PTEN tumor suppressor deletion | HCT116 PTEN-null viability, CellTiter-Glo, 60 h; hits give low values | viability, % at 10 µM | hit rate 1.2% among 140,000 | AID 827;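 active means viability at or below a set limit, 4 SD under the median of all tested compounds, cut at about 3.7% in these data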;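 further: PTEN knockout HCT116 line with beta catenin targeted HCT116 as companion control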
Numbers without * were called inactive; . = no result given.

SMILES | Lung fibro prol | HUVEC inhibit | H69AR inhibit | bCat KO growth | HCT116 PTEN-null
COc1ccc2c(c1)nc1n2CN(CC2CCCO2)CN1Cc1ccccc1 (centres undefined) | 86.5 | 68.2 | 24.7* | . | .
CCCC1CCC(C(=O)Nn2c(C)nc3ccccc3c2=O)CC1 (centres undefined) | 94.5 | 92.5 | 94.0 | 92.6 | 89.3
COc1ccc(NC(=O)COn2nnc3ccc(Cl)cc32)cc1OC | 85.5 | 92.9 | 39.3* | 88.5 | 82.9
Cc1cccc(NC(c2ccc(C)s2)c2ccc3ccc(C)nc3c2O)n1 (centres undefined) | . | . | . | 2.4* | 1.7*
COc1ccc(CNC(=O)CSc2nnnn2Cc2ccccc2)cc1 | 104.5 | 69.2 | 48.5 | 78.1 | 71.8
CCOC(=O)C1CN(S(=O)(=O)c2ccccc2)C1 | . | . | . | 86.4 | 82.5
CC(C)N(Cc1nc(-c2ccccc2)no1)C(=O)c1ccc(Cl)cc1 | 92.2 | 109.5 | 87.8 | 31.8 | 42.6
O=C(/C=C/c1cccc([N+](=O)[O-])c1)c1cccs1 | . | . | . | 2.2* | 1.5*
CCCCN(Cc1ccccc1)C(=O)c1cnc2n(c1=O)CCS2 | 97.9 | 107.2 | 97.8 | 89.2 | 91.8
O=C(c1c(F)c(F)c(F)c(F)c1F)N1CCN(c2cccc(C(F)(F)F)c2)CC1 | 67.1 | 35.9 | 28.9* | 13.0 | 18.1
CCCCOc1ccc(Br)cc1/C(C)=N/NC1=NCCN1 | 22.8* | 7.1* | 82.9 | 2.4* | 2.9*
O=C(Nc1ccc(N2CCN(C(=O)c3ccco3)CC2)c(Cl)c1)c1cc2ccccc2o1 | 43.4* | 7.9* | 36.8* | 2.8* | 3.2*
Cn1c(=O)[nH]c(=O)c2c1nc(Br)n2CCCSc1nc2ccccc2o1 | 59.9 | 57.4 | 16.2* | 20.1 | 16.9
COc1ccc(-c2nc3c4c(ncn3n2)-c2ccccc2CC42CCCC2)cc1 | . | . | . | 73.6 | 65.6
CCOc1cc2[nH]c(=O)n(CCCCCC(=O)NCc3ccc4c(c3)OCO4)c(=O)c2cc1OCC | 34.0* | 30.6 | 17.5* | . | .
O=C(Nc1cccc(-c2cnc3ccccc3n2)c1)c1cccc(NC(=O)c2ccco2)c1 | 34.9* | 16.6* | 8.1* | 75.2 | 70.9
Cc1nc([N+](=O)[O-])c(Sc2nc3ccccc3[nH]2)n1Cc1ccccc1 | . | . | . | 10.7 | 16.5
O=C(COc1nnnc2ccccc12)N1CCCc2ccccc21 | 102.5 | 91.0 | 86.4 | 87.3 | 92.0
COc1ccc(NC(=S)NC(NC(=O)c2cccc(Cl)c2)C(Cl)(Cl)Cl)c([N+](=O)[O-])c1 (centres undefined) | 93.9 | 12.2* | 2.9* | 66.4 | 65.2
CCOC(=O)C1=C(O)/C(=C\c2ccc(CNC(=O)C(=O)Nc3ccccc3)o2)N=C1C | 106.0 | 97.9 | 35.9* | 100.5 | 102.5
Cc1ccc(C)c(Cc2c(C)nc3c(C(=O)NCc4ccc5c(c4)OCO5)cnn3c2C)c1 | 91.5 | 89.8 | 60.8 | 61.3 | 51.2
Cc1ccc(NC(=O)c2ccc(N/N=C/c3cccc(O)c3)c([N+](=O)[O-])c2)cc1 | . | . | . | 2.9* | 1.9*
CCN(CC)C(=O)Cn1nc(-c2ccccc2O)nc1SCC(=O)Nc1ccc(OC)cc1 | 92.5 | 77.8 | 35.4* | 83.5 | 75.2
Cc1ccc(NC(=O)c2ccc(NCCN)c([N+](=O)[O-])c2)cc1Cl | . | . | . | 3.4* | 3.9
O=C(NCCc1c[nH]c2ccccc12)c1ccc([N+](=O)[O-])cc1 | . | . | . | 88.3 | 97.1
SMILES | Lung fibro prol | HUVEC inhibit | H69AR inhibit | bCat KO growth | HCT116 PTEN-null
O=C(NCC1CCCO1)C(=O)NCC(c1ccco1)N1CCN(c2ccccc2F)CC1 (centres undefined) | . | . | . | 93.4 | 84.0
Cc1ccc2c(COn3nnc4ccc(S(=O)(=O)N(C)C)cc43)cc(=O)oc2c1C | 98.9 | 82.7 | 33.3* | 96.3 | 94.8
Cc1cc(O)c(-c2cc(C(=O)Nc3ccc(S(=O)(=O)N4CCOCC4)cc3)[nH]n2)cc1C | 48.6* | 45.4 | 33.0* | 15.2 | 8.6
Cc1ccc(-c2nnn(CC(=O)N(Cc3ccco3)C(C(=O)NC(C)(C)C)c3cccs3)n2)o1 (centres undefined) | 101.2 | 109.1 | 68.8 | 74.8 | 76.3
CCOC(=O)CSc1c(-c2ccc(Cl)cc2)[nH]c2ccccc12 | . | . | . | 83.2 | 70.9
O=c1oc2c(CN3CCCCC3)c(O)ccc2cc1-c1nc2ccccc2[nH]1 | 103.1 | 94.4 | 79.1 | . | .
CN(C)c1ncc(C2=C(Cl)C(=O)C(N3CCCC3)=C(Cl)C2=O)s1 | 69.5 | 22.6* | 89.2 | 1.4* | 1.6*
Cc1cc(C(=O)COC(=O)c2n[nH]c3ccccc23)c(C)n1C | 89.8 | 88.8 | 88.6 | 76.1 | 75.6
O=C(CN(c1ccccc1)S(=O)(=O)c1ccccc1)NCCSc1nc2ccccc2s1 | . | . | . | 52.5 | 57.2
Cc1cn([C@H]2C[C@H](N=[N+]=[N-])[C@@H](CO)O2)c(=O)[nH]c1=O | 99.6 | 109.9 | 91.4 | 83.0 | 87.0
N#C/C(=C\c1cn(CCOc2ccccc2)c2ccccc12)C(=O)NCc1ccco1 | . | . | . | 99.3 | 89.3
